Assay [1] has as its system Escherichia coli. Put plainly: Inhibition of Escherichia coli DHDPS-catalyzed condensation of pyruvate and aspartate semi-aldehyde at 5 mM measured after 1 min by UV-spectrophotometric analysis. The essentials: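 E. coli DHDPS in 200 mM HEPES pH 8.0 was pre-incubated 1 min with inhibitor (from 100% DMSO; final 5 mM), with a DMSO-only control. Activity was then read by the coupled DHDPR assay, following NADPH oxidation at 340 nm at 30 °C. The result is % inhibition relative to the control.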

For assay [2], the system named is Escherichia coli. Put plainly: Inhibition of Escherichia coli DHDPS-catalyzed condensation of pyruvate and aspartate semi-aldehyde at 50 mM after 60 mins by UV-spectrophotometric analysis.
A short description of assay [3]: (§1) Inhibition of Escherichia coli DHDPS-catalyzed condensation of pyruvate and aspartate semi-aldehyde by UV-spectrophotometric analysis. The note with it: read-out: Ki(app). The essentials: (§2)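 Time-dependent assay: DHDPS in HEPES pH 8.0 (raised to 500 mM for the acidic inhibitor) was pre-incubated with inhibitor at 0.5–25 mM. Aliquots were serially diluted before adding to substrates, and residual rate was measured by DHDPR/NADPH coupling at 340 nm at 30 °C. Decay curves of v_t/v_0 were fitted per Copeland. Ki app came from a y-intercept isotherm midpoint, and Ki* app from k_obs versus [I].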

Assay [4] has as its system Escherichia coli. Described as §1. The note with it: TDE = time-dependent effect. A digest of the protocol: as §2

For 6 compounds, inhibition and Ki results are on record in ChEMBL document CHEMBL1955825, “1,3-Phenylene bis(ketoacid) derivatives as inhibitors of Escherichia coli dihydrodipicolinate synthase” (Bioorg Med Chem, 2012).

As usually defined, the inhibition is the share of the control response that was lost under treatment.

Consider `O=C(O)/C(=N\O)c1cccc(/C(=N/O)C(=O)O)c1`, for which the results for the inhibition in assay [1] and in assay [2] were 23% and 34%, respectively.
Consider `O=C(O)C(=O)c1cccc(C(=O)C(=O)O)c1O`, for which the inhibition in assay [1] is 10%; in assay [4], “tde”. Further, in assay [3], the Ki was found to be 290 µM.
In assay [1], `O=C(O)C(=O)c1cccc(C(=O)C(=O)O)c1` returned an inhibition of 49%. Besides, the Ki in assay [3] was found to be 2960 µM.
Regarding `COC(=O)C(=O)c1cccc(C(=O)C(=O)OC)c1`, the inhibition in assay [1] worked out at 2%.
With `COC(=O)C(=O)c1cccc(C(=O)C(=O)OC)c1O`, the inhibition was 10% in assay [1] and “tde” in assay [4]. Moreover, the Ki in assay [3] came out at 40 µM.
`COC(=O)/C(=N\O)c1cccc(/C(=N/O)C(=O)OC)c1`: in assay [1], the inhibition amounted to 15%. Besides, in assay [3], the Ki turned out to be 330 µM.
